The subject of series [1] is Zika virus (PRVABC59 strain). It counts as cell-based. The conditions noted are these: for anti-Zika activity (in words): PRVABC59 strain, MOI 1, SNB-19 cells 24 h, titer in Vero cells 48 h. Put shortly: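 SNB-19 cells, pretreated 1 h with graded compound concentrations (0.1% DMSO final), then infected with C6/36-derived ZIKV at MOI 1. Supernatants were harvested 24 h post-infection and focus-titered on confluent Vero cells: 2 h inoculation, methylcellulose overlay for 48 h, 4G2 antibody with HRP/DAB staining, foci counted.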

A short description of series [2]: Cytotoxicity to Vero cells. It counts as cell-based. The following applies: monkey, Vero kidney cells.

Each structure is given as a SMILES string.

On to `C=C1CC[C@@H]2[C@]3(C)COC(C)(C)O[C@@H]3CC[C@@]2(C)[C@@H]1C/C=C1/C(=O)OC[C@H]1Oc1c(Cl)cc(Cl)c2cccnc12` [Compound 15b, (14α)-(Quinolyl-5’,7’-dichloro-8’-oxy)-3,19-acetonylidene andrographolide], for which the “anti-Zika activity (in words)” value in series [1] is listed as “do not show anti-Zika activity”.

Consider `C=C1CC[C@@H]2[C@](C)(CO)[C@H](O)CC[C@@]2(C)[C@@H]1C/C=C1/C(=O)OC[C@H]1Oc1c(Cl)cc(Cl)c2cccnc12` [Compound 16b, (14α)-(Quinolyl-5’,7’-dichloro-8’-oxy)andrographolide], for which, in series [2], the CC50 at 48 h came out at 58.6 µM.

As for `C=C1CC[C@@H]2[C@](C)(CO)[C@H](O)CC[C@@]2(C)[C@@H]1C/C=C1/C(=O)OC[C@@H]1Oc1cccc2cccnc12` [Compound 3], the “safety/selectivity index (SI)” value in series [1] (cell line not specified, CC50 in SNB-19 and Vero vs EC50) is on record as above 16.

`C=C1CC[C@@H]2[C@]3(C)COC(C)(C)O[C@@H]3CC[C@@]2(C)[C@@H]1C/C=C1/C(=O)OC[C@@H]1Oc1c(Cl)cc(Cl)c2cccnc12` [Compound 15a, (14β)-(Quinolyl-5’,7’-dichloro-8’-oxy)-3,19-acetonylidene andrographolide]: the “anti-Zika activity (in words)” value in series [1] was “do not show anti-Zika activity”.

As to `C=C1CC[C@@H]2[C@](C)(CO)[C@H](O)CC[C@@]2(C)[C@@H]1C/C=C1/C(=O)OC[C@H]1Oc1ccnc2ccccc12` [Compound 7], in series [2], it took 22.3 µM to reach half-maximal cytotoxicity (CC50 at 48 h).

`C=C1CC[C@@H]2[C@](C)(CO)[C@H](O)CC[C@@]2(C)[C@@H]1C/C=C1/C(=O)OC[C@@H]1Oc1ccnc2ccccc12` [Compound 6]: the “anti-Zika activity (in words)” value in series [1] was “inactive”.

One may read the CC50 as the concentration at which the toxic effect on the cells reaches its halfway point.

For the origin of these results see publication PMC6980694 (European journal of medicinal chemistry, 2019).
